# Measured values as given in PubChem BioAssay AID871 (The Scripps Research Institute Molecular Screening Center, 2007).
# Among all 190,000 compounds or so, about 1,800 (0.95%) were called active.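 Rule for the calls: active = activation above the screen-wide mean of compound activation plus 3 SD (cut at about 130% in these data); inactive = the rest.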 Shown is part of a subset that was picked to be rich in actives.
# Experiment: enhancers of STAT3 transcriptional signaling – U3A cells, luciferase, luminescence, MLSCN library, primary screen (AID 871);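 note: 0% = background luminescence of wells with medium and substrate only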
# Settings: IL-6 STAT3-luciferase reporter, at 5.6 µM, stronger effect = higher value
# How it was run: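 Material: STAT3-luciferase reporter U3A cells; Probe or stimulus: IL-6 (33 ng/mL); Incubation: compound pre-incubation 1 h before IL-6, then 6 h stimulation at 37 °C; Technique: luminescence from STAT3-driven luciferase reporter; Evaluation: % activation versus median of IL-6-stimulated wells; Controls: IL-6-only high control.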
row,Structure (SMILES),activation (% of control)
1,COc1cc(-n2c(=S)[nH]c3ccc(C)cc3c2=O)c(Cl)cc1Cl,156% (active)
2,C/C(CCc1c[nH]c2ccccc12)=N\O,98% (inactive)
3,CCC/C(=N\O)c1c[nH]c2ccccc12,153% (active)
4,O=C(Nc1cccc2ccccc12)N1CCC2(CC1)OCCO2,105% (inactive)
5,CC(=O)c1c(C)n(C(C)C)c2ccc(O)cc12,102% (inactive)
6,N#CC1=C(N)Oc2c(c(=O)oc3ccccc23)C1c1ccccc1OC(=O)c1cccs1 (stereo not given),106% (inactive)
7,CC1=CC(=Cc2sc3ccccc3[n+]2C)C=C(C)O1,30.2% (inactive)
8,CCOP(=S)(OCC)SCOC(=O)NCC(=O)OC,106% (inactive)
9,CCOCCc1c(O)[nH]c(=S)[nH]c1=O,99.3% (inactive)
10,CCOc1ccc(CN(CCCl)CCCl)cc1C(=O)OC,96.4% (inactive)
